Data as given in ChEMBL document CHEMBL3352362, “Discovery of a novel, first-in-class, orally bioavailable azaindole inhibitor (VX-787) of influenza PB2” (J Med Chem, 2014).

Assays:
Influenza A virus [1] = assay: Antiviral activity against Influenza A virus (A/Puerto Rico/8/1934(H1N1)) infected in MDCK cells assessed as cell protection after 72 hrs by cytopathic effect assay; type: functional, organism-based
In short: (§1)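 MDCK cells incubated with test compound and influenza A virus for 72 h (3-day CPE format). Cell viability read by an ATP end point. EC50 is the concentration giving 50% cell protection; mean of N = 3 or greater.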

Influenza A virus [2] = assay: Antiviral activity against Influenza A virus (A/Puerto Rico/8/1934(H1N1)) infected in cells assessed as reduction in multiplication of virus-specific RNA molecules using branched-chain DNA; type: functional
In short: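 Viral RNA replication in infected cells quantified by the bDNA QuantiGene method with strand-specific probes for positive- or negative-strand RNA. EC90 is the compound concentration giving viral RNA levels equal to 10% of control wells.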

[3] = biological target: Polymerase basic protein 2 (Influenza A virus (strain A/Puerto Rico/8/1934 H1N1), UniProt P03428); assay: Binding affinity to influenza A virus (A/Puerto Rico/8/1934(H1N1)) PB2 by competition binding fluorescence polarization (FP) assay
Sequence of Polymerase basic protein 2 (P03428 whole entry, the tested form may be a part): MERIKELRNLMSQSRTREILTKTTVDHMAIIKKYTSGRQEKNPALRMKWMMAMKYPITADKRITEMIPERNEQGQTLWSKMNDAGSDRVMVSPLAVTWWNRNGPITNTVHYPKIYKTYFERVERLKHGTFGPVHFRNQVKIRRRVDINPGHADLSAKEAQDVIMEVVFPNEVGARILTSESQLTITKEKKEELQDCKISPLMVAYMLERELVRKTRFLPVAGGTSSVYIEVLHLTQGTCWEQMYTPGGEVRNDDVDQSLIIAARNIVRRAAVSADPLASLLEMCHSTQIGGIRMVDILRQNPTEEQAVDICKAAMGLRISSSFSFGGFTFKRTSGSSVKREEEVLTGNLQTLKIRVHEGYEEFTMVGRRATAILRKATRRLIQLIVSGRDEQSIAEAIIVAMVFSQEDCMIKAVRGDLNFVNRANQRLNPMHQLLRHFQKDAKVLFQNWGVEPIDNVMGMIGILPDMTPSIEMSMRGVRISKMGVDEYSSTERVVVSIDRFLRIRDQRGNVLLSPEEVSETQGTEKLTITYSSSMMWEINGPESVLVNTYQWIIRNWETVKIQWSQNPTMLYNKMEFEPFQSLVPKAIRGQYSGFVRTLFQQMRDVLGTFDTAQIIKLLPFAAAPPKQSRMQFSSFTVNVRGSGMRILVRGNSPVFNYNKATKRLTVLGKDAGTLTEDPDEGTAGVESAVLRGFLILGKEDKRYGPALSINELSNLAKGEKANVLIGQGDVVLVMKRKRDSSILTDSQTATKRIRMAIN
In short: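 Fluorescence polarization competition binding assay measuring affinity for the cap-binding domain of the PB2 subunit.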

[4] = Clearance in rat at 3 mg/kg, iv; type: ADME, organism-based; set-up: dose 3 mg/kg, route intravenous; conditions: in vivo
[5] = Half life in rat at 3 mg/kg, iv; type: ADME, organism-based; set-up: dose 3 mg/kg, route intravenous; conditions: in vivo
[6] = AUC in rat at 3 mg/kg, po; type: ADME, organism-based; set-up: dose 3 mg/kg, route oral; conditions: plasma
[7] = Cmax in rat at 3 mg/kg, po; type: ADME, organism-based; set-up: dose 3 mg/kg, route oral; conditions: in vivo
[8] = Oral bioavailability in rat at 3 mg/kg; type: ADME, organism-based; conditions: in vivo
[9] = AUC in mouse at 30 mg/kg; type: ADME, organism-based; set-up: dose 30 mg/kg; conditions: plasma
[10] = Cmax in mouse at 30 mg/kg; type: ADME, organism-based; set-up: dose 30 mg/kg; conditions: in vivo
[11] = Antiviral activity against Influenza A virus A/Georgia/20/2006 infected in MDCK cells assessed as cell protection after 3 days by cytopathic effect assay; type: functional, cell-based, Influenza A virus (A/Georgia/20/2006(H1N1)); conditions: 72 h; in short: as §1
[12] = Antiviral activity against Influenza A virus A/Texas/48/2009 infected in MDCK cells assessed as cell protection after 3 days by cytopathic effect assay; type: functional, cell-based, Influenza A virus (A/Texas/48/2009(H1N1)); conditions: 72 h; in short: as §1
Influenza A virus [13] = assay: Antiviral activity against Influenza A virus A/Puerto Rico/8/34 infected in MDCK cells assessed as cell protection after 3 days by cytopathic effect assay; type: functional, organism-based; conditions: A/Puerto Rico/8/1934(H1N1), 72 h; in short: as §1
[14] = Antiviral activity against Influenza A virus A/California/07/2009 infected in MDCK cells assessed as cell protection after 3 days by cytopathic effect assay; type: functional, cell-based, Influenza A virus (A/California/07/2009(H1N1)); conditions: 72 h; in short: as §1
[15] = Antiviral activity against Influenza A virus A/Mexico/4108/2009 infected in MDCK cells assessed as cell protection after 3 days by cytopathic effect assay; type: functional, cell-based, Influenza A virus (A/Mexico/4108/2009(H1N1)); conditions: 72 h; in short: as §1
[16] = Antiviral activity against Influenza A virus A/New York/18/2009 infected in MDCK cells assessed as cell protection after 3 days by cytopathic effect assay; type: functional, cell-based, Influenza A virus (A/New York/18/2009(H1N1)); conditions: 72 h; in short: as §1

Row | Structure (SMILES) | EC50 (Influenza A virus [1]) [nM] | EC90 (Influenza A virus [2]) [nM] | Kd [3] [nM] | clearance [4] [mL/min/kg] | other results
1 | O=C(O)[C@H]1[C@@H]2CC[C@@H](C2)[C@@H]1Nc1nc(-c2c[nH]c3ncc(Cl)cc23)ncc1F (racemic) | 8 | 21 | < 2 |  | 
2 | N[C@@H]1CCCC[C@H]1Nc1nc(-c2c[nH]c3ncc(Cl)cc23)ncc1F | > 20000 |  | 4900 |  | 
3 | C[C@]1(C(=O)O)CCCC[C@@H]1Nc1nc(-c2c[nH]c3ncc(Cl)cc23)ncc1F (racemic) | 11 | 59 | < 2 | 24 | half-life [5]: 3.2 h; AUC [6]: 2200 ng·h/mL; Cmax [7]: 200 ng/mL; bioavailability [8]: 82%; AUC [9]: 2400 ng·h/mL; Cmax [10]: 1300 ng/mL
4 | CN(C)c1cnc2[nH]cc(-c3ncc(F)c(N[C@H]4CCC[C@@H](NC(=O)N5CCOCC5)C4)n3)c2c1 | 1260 | > 3000 |  |  | 
5 | Cn1cncc1C(=O)N[C@@H]1CCC[C@H](Nc2nc(-c3c[nH]c4ncc(F)cc34)ncc2F)C1 | 2 | 5 | 90 | 22 | half-life [5]: 2 h; AUC [6]: 3700 ng·h/mL; Cmax [7]: 600 ng/mL; bioavailability [8]: 100%; AUC [9]: 19000 ng·h/mL; Cmax [10]: 13000 ng/mL
6 | CS(=O)(=O)N1CCCC[C@@H]1CNc1nc(-c2c[nH]c3ncc(Cl)cc23)ncc1F | 660 | 540 | 100 | 152 | half-life [5]: 0.4 h
7 | CC(=O)N1CCC[C@H](CNc2nc(-c3c[nH]c4ncc(Cl)cc34)ncc2F)C1 | 400 | 540 | 300 |  | 
8 | O=C(O)[C@H]1CCCC[C@@H]1Nc1nc(-c2c[nH]c3ncc(Cl)cc23)ncc1F (racemic) | 134 | 187 | < 2 | 16 | half-life [5]: 1 h; AUC [6]: 200 ng·h/mL; Cmax [7]: 30 ng/mL; bioavailability [8]: 7%
9 | O=C(O)[C@H]1[C@H]2CC[C@H](C2)[C@@H]1Nc1nc(-c2c[nH]c3ncc(Cl)cc23)ncc1F (racemic) | < 2 | 6 | < 2 |  | 
10 | CN(C)C(=O)N[C@@H]1CCC[C@H](Nc2nc(-c3c[nH]c4ncc(F)cc34)ncc2F)C1 | 2 | 6 | 400 |  | 
11 | NC12CC3CC(CC(C3)C1)C2 [AMANTADINE] |  |  |  |  | EC50 [11]: > 10000 nM; EC50 [12]: > 10000 nM; EC50 (Influenza A virus [13]): > 10000 nM; EC50 [14]: > 10000 nM; EC50 [15]: > 10000 nM; EC50 [16]: > 10000 nM
12 | O=C(O)[C@H]1C2CCC(CC2)[C@@H]1Nc1nc(-c2c[nH]c3ncc(Cl)cc23)ncc1F | 1 | 1 | < 5 | 32 | half-life [5]: 3.9 h; AUC [6]: 300 ng·h/mL; Cmax [7]: 30 ng/mL; bioavailability [8]: 24%; AUC [9]: 10000 ng·h/mL; Cmax [10]: 3700 ng/mL
13 | Cc1cnc2[nH]cc(-c3ncc(F)c(N[C@H]4CCC[C@@H](NC(=O)N5CCOCC5)C4)n3)c2c1 | 10 | 13 |  | 78 | 
14 | COCC(=O)N[C@@H]1CCC[C@H](Nc2nc(-c3c[nH]c4ncc(Cl)cc34)ncc2F)C1 | 44 | 20 | 70 |  | 
15 | Fc1cnc(-c2c[nH]c3ncc(Cl)cc23)nc1NC1CCCNC1 (centres undefined) | 1870 |  |  |  | 
16 | COCCC(=O)N1CCC[C@H](Nc2nc(-c3c[nH]c4ncc(Cl)cc34)ncc2F)C1 | 13 | 320 | 100 | 88 | half-life [5]: 0.7 h
17 | C[C@]1(C(=O)O)CCCC[C@@H]1Nc1nc(-c2c[nH]c3ncc(F)cc23)ncc1F | 18 | 140 | < 2 |  | 
18 | COCC[C@]1(C(=O)O)CCCC[C@@H]1Nc1nc(-c2c[nH]c3ncc(Cl)cc23)ncc1F (racemic) | 18 | 90 | 9 |  | 
19 | CC(=O)c1cnc2[nH]cc(-c3ncc(F)c(N[C@H]4CCC[C@@H](NC(=O)N5CCOCC5)C4)n3)c2c1 | > 10000 | > 3000 |  |  | 
20 | NC(=O)CN1CCC[C@H](Nc2nc(-c3c[nH]c4ncc(Cl)cc34)ncc2F)C1 | 81 | 20 | 80 | 182 | 

Row | Structure (SMILES) | EC50 (Influenza A virus [1]) [nM] | EC90 (Influenza A virus [2]) [nM] | Kd [3] [nM] | clearance [4] [mL/min/kg] | other results
21 | Fc1cnc(-c2c[nH]c3ncc(Cl)cc23)nc1NC1CCCC1 | > 20000 | > 10000 | 700 |  | 
22 | CC(O)C(=O)N[C@@H]1CCC[C@H](Nc2nc(-c3c[nH]c4ncc(Cl)cc34)ncc2F)C1 (some centres undefined) | 86 | 240 | 400 |  | 
23 | Fc1cnc(-c2c[nH]c3ncc(Cl)cc23)nc1NC1CCCCC1 | 1640 | 2370 | 300 |  | 
24 | C[C@H](Nc1nc(-c2c[nH]c3ncc(Cl)cc23)ncc1F)C(=O)N(C)C | 510 | 1130 | 100 |  | 
25 | NC(=O)[C@H]1CCCC[C@@H]1Nc1nc(-c2c[nH]c3ncc(Cl)cc23)ncc1F (racemic) |  | 3130 | 30 |  | 
26 | CC(=O)N[C@@H]1CCC[C@H](Nc2nc(-c3c[nH]c4ncc(Cl)cc34)ncc2F)C1 | 36 | 25 | 70 |  | 
27 | O=C(N[C@@H]1CCC[C@H](Nc2nc(-c3c[nH]c4ncc(C(F)(F)F)cc34)ncc2F)C1)N1CCOCC1 | 3 | 3 |  | 81 | 
28 | COc1cnc2[nH]cc(-c3ncc(F)c(N[C@H]4CCC[C@@H](NC(=O)N5CCOCC5)C4)n3)c2c1 | 95 | 170 |  |  | 
29 | CC(=O)N[C@H]1CCCC[C@@H]1Nc1nc(-c2c[nH]c3ncc(Cl)cc23)ncc1F | 44 | 1460 | 100 |  | 
30 | O=C(NC1CCOCC1)N[C@@H]1CCC[C@H](Nc2nc(-c3c[nH]c4ncc(F)cc34)ncc2F)C1 | 60 | 160 | 400 |  | 
31 | N[C@H]1CCCC[C@@H]1Nc1nc(-c2c[nH]c3ncc(Cl)cc23)ncc1F | 620 | 2480 | 90 |  | 
32 | Cn1cncc1C(=O)N[C@@H]1CCC[C@H](Nc2nc(-c3c[nH]c4ncc(Cl)cc34)ncc2F)C1 | 2 | 3 | 20 |  | 
33 | CCc1cnc2[nH]cc(-c3ncc(F)c(N[C@H]4CCC[C@@H](NC(=O)N5CCOCC5)C4)n3)c2c1 | 25 | 260 |  |  | 
34 | OC[C@H](O)CN1CCC[C@H](Nc2nc(-c3c[nH]c4ncc(Cl)cc34)ncc2F)C1 | 270 | 360 | 400 | 56 | half-life [5]: 2.3 h; AUC [9]: 6500 ng·h/mL; Cmax [10]: 1200 ng/mL
35 | O=C(N[C@@H]1CCC[C@H](Nc2nc(-c3c[nH]c4ncc(F)cc34)ncc2F)C1)N1CCOCC1 | 4 | 12 | 400 | 22 | half-life [5]: 1.7 h; AUC [6]: 1100 ng·h/mL; Cmax [7]: 200 ng/mL; bioavailability [8]: 46%; AUC [9]: 180000 ng·h/mL; Cmax [10]: 18200 ng/mL
36 | O=C(N[C@@H]1CCC[C@H](Nc2nc(-c3c[nH]c4ncccc34)ncc2F)C1)N1CCOCC1 | 98 | 200 |  |  | 
37 | O=C(N[C@@H]1CCC[C@H](Nc2nc(-c3c[nH]c4ncc(Cl)cc34)ncc2F)C1)N1CCOCC1 | 2 | 5 | 500 | 59 | 
38 | O=C(CN1CCOCC1)N[C@@H]1CCC[C@H](Nc2nc(-c3c[nH]c4ncc(Cl)cc34)ncc2F)C1 | 100 | 380 | 200 |  | 
39 | COCC(=O)N[C@@H]1CCC[C@H](Nc2nc(-c3c[nH]c4ncc(F)cc34)ncc2F)C1 | 45 | 90 | 200 |  | 
